# Measured values pooled from the literature.
# Protocols differ between the studies behind these lines.
SMILES,target or system,effect on,method,strain,time,endpoint,value
CC1=C2C[C@H]3[C@@H](CC[C@@H]4C[C@H](NS(C)(=O)=O)CC[C@@]43C)[C@@H]2CC[C@@]2(C1)O[C@@H]1C[C@H](C)CN[C@H]1[C@H]2C,MB002,cell growth or viability,,,7 days,IC50,> 10000 nM
C#Cc1ccc(/C=C/c2nc3ccccc3c(=O)n2-c2cccc(O)c2)cc1,Enterococcus faecium,microbial growth,broth dilution,NCTC7171,,MIC,32 µg/mL
COC(=O)c1cc(-c2cccc(NC(=O)Nc3cccc(F)c3)c2)on1,Mycobacteroides chelonae,microbial growth,broth dilution,ATCC35752,48 h,MIC,> 64 µg/mL
COc1cc(C(=O)NC2CCN(C)CC2)c(F)cc1Nc1ncc2c(n1)N(C1CCCC1)CC(F)(F)C(=O)N2C,MB002,cell growth or viability,,,7 days,IC50,13.6 nM
COC(=O)c1cc(-c2cccc(NC(=O)Nc3cccc(C#N)c3)c2)on1,Mycobacteroides chelonae,microbial growth,broth dilution,ATCC35752,48 h,MIC,> 64 µg/mL
Cc1ccc(-c2nc3ccc(C)cn3c2CC(=O)N(C)C)cc1,Mycobacteroides chelonae,microbial growth,,,72 h,MIC,> 50 µM
CC(C)c1ccc(/C=C/c2nc3ccccc3c(=O)n2-c2cccc(O)c2)cc1,Enterococcus faecium,microbial growth,broth dilution,NCTC7171,,MIC,> 128 µg/mL
COC(=O)c1cc(-c2cccc(NC(=S)Nc3ccc(OC)cc3)c2)on1,Mycobacteroides chelonae,microbial growth,broth dilution,ATCC35752,48 h,MIC,> 64 µg/mL
O=c1c2ccccc2nc(/C=C/c2ccco2)n1-c1cccc(O)c1,Enterococcus faecium,microbial growth,broth dilution,NCTC7171,,MIC,> 128 µg/mL
COc1cc(OC)c(C=C2C(O)=Nc3ccccc32)c(OC)c1,MB002,cell growth or viability,,,7 days,IC50,58.5 nM
COc1ccc(/C=C/c2nc3ccccc3c(=O)n2-c2cccc(O)c2)cc1,Enterococcus faecium,microbial growth,broth dilution,NCTC7171,,MIC,64 µg/mL
COC(=O)c1cc(-c2cccc(NC(=O)Nc3ccccc3F)c2)on1,Mycobacteroides chelonae,microbial growth,broth dilution,ATCC35752,48 h,MIC,> 64 µg/mL
